One may read the IC50 as the concentration that gives 50% inhibition. Lower therefore signals inhibition by little substance.

SMILES strings stand for the structures.

In test [1] the target is Carbonic anhydrase 9 (Homo sapiens) (UniProt Q16790). The test can be described thus: Binding affinity to human CA9 by phenol red dye based stopped flow CO2 hydration assay. The settings on record: filed as activator. In short, it runs like this: (§1)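 Purified recombinant human CA isoforms. CA-catalysed CO2 hydration was followed by stopped-flow with phenol red at 557 nm, taking initial rates over 10–100 s from at least six traces of the first 5–10% of reaction. Uncatalysed rates were subtracted. Activator stocks were 0.1 mM in deionised water, diluted down to 0.1 nM in assay buffer. K_A came from non-linear least-squares Michaelis–Menten fitting.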

For test [2], the target named is Carbonic anhydrase 7 (Homo sapiens) (UniProt P43166). Briefly: Binding affinity to human CA7 by phenol red dye based stopped flow CO2 hydration assay. The settings on record: filed as activator. In short, it runs like this:
as §1

For another test, the system named is Mus musculus. Briefly: Pro-cognitive activity in C57Bl6 mouse assessed as attenuation of long-term memory deficit by measuring increase in exploration time for novel object by measuring discrimination index at 25 nmol/uL, icv measured after 24 hrs by novel object recognition test.
For test [3], the target named is Carbonic anhydrase 5A, mitochondrial (Homo sapiens) (UniProt P35218). The test can be described thus: Binding affinity to human CA5a by phenol red dye based stopped flow CO2 hydration assay. The settings on record: filed as activator. In short, it runs like this:
as §1

Test [4] addresses T1, Amine oxidase [flavin-containing] B (Homo sapiens, UniProt P27338).
T1 sequence (P27338 whole entry): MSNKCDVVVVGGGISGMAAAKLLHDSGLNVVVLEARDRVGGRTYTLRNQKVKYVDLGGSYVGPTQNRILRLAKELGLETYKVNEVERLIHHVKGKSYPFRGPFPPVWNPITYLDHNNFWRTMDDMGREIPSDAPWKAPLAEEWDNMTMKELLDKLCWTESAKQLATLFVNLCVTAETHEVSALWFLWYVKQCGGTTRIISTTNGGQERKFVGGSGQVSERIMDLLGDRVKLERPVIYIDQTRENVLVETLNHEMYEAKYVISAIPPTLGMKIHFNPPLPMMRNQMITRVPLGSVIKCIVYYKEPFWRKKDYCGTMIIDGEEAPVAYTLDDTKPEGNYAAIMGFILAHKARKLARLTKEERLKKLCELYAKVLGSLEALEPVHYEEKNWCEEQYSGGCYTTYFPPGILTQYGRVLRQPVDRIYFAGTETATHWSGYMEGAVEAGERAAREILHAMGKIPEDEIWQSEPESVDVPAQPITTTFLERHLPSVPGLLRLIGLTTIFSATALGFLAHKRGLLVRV

Carbonic anhydrase 7 (Homo sapiens), sequence (P43166 whole entry): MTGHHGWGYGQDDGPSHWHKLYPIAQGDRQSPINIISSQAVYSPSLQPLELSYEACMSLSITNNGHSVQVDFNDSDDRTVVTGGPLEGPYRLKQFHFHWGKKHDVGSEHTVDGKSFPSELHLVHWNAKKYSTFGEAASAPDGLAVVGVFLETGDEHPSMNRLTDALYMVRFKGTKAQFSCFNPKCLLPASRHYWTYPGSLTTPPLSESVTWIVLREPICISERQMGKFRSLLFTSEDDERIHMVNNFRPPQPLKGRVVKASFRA
Carbonic anhydrase 5A, mitochondrial (Homo sapiens), sequence (P35218 whole entry): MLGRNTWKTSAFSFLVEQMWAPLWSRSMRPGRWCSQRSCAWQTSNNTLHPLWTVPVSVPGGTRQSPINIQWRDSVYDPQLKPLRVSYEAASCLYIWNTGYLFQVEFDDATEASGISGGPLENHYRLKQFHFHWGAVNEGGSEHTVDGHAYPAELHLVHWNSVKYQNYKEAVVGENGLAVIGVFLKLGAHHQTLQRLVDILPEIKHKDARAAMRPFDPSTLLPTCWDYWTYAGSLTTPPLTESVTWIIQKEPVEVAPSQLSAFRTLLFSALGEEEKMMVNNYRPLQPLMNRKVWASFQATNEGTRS

Regarding `CC(N)CSc1ccccc1` (stereo not given), the Ka in test [1] came out at 74.8 µM; in test [2] it was 23.4 µM; in test [3] it was 12.4 µM. Further, the Activity_index in the test with Mus musculus amounted to 0.111. Moreover, in test [4], it took 57.3 µM to reach half-maximal inhibition (IC50).

(Values after ChEMBL document CHEMBL5247599, “New β-arylchalcogeno amines with procognitive properties targeting Carbonic Anhydrases and Monoamine Oxidases” (Eur J Med Chem, 2022).)
